In ChEMBL document CHEMBL2040707, “Fluorinated amino-derivatives of the sesquiterpene lactone, parthenolide, as (19)f NMR probes in deuterium-free environments” (2011):

System: HL-60
Assay: Antiproliferative activity against human HL60 cells after 72 hrs by MTT assay
Assay type: functional
Settings: HL-60, 72 h
Method in brief: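 HL-60 cells from ATCC grown in phenol red-free RPMI-1640 with 10% FBS at 37 °C, 5% CO2. Seeded 5,000 cells/well, treated at ten concentrations in quadruplicate (final 0.5% DMSO; vehicle control 0.5% DMSO). After 72 h, MTT (2.5 mg/mL solution) added for 4 h, formazan dissolved in acidic isopropanol/Triton for 16 h, A570 read. GI50 set relative to a Day 0 density plate; 95% CI given.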

| Compound | GI50 | LC50 (concentration killing 50% of cells) | TGI |
| --- | --- | --- | --- |
| C/C1=C/CC[C@@]2(C)O[C@@H]2[C@H]2OC(=O)[C@@H](CN3CCCCC3)[C@@H]2CC1 | 0.84 µM | 10.1 µM | 3.99 µM |
| C/C1=C/CC[C@@]2(C)O[C@@H]2[C@H]2OC(=O)[C@@H](CN3CCCC(F)C3)[C@@H]2CC1 (stereo partly specified) | 1.13 µM |  | 12.2 µM |
| C/C1=C/CC[C@@]2(C)O[C@@H]2[C@H]2OC(=O)[C@@H](CN3CCCC(F)(F)C3)[C@@H]2CC1 | 16.9 µM |  |  |
| C/C1=C/CC[C@@]2(C)O[C@@H]2[C@H]2OC(=O)[C@@H](CN3CCCC(C(F)(F)F)C3)[C@@H]2CC1 (stereo partly specified) | 1.69 µM | 21.3 µM | 7.29 µM |
| C/C1=C/CC[C@@]2(C)O[C@@H]2[C@H]2OC(=O)[C@@H](CN3CCC(F)CC3)[C@@H]2CC1 | 1.77 µM | 8.07 µM | 5.7 µM |
| C/C1=C\CC[C@@]2(C)O[C@@H]2[C@H]2OC(=O)[C@@H](CN3CCC(F)(F)CC3)[C@@H]2CC1 | 0.69 µM | 17.7 µM | 5.58 µM |
| C/C1=C/CC[C@@]2(C)O[C@@H]2[C@H]2OC(=O)[C@@H](CN3CCC(C(F)(F)F)CC3)[C@@H]2CC1 | 1 µM | 3.11 µM | 2.14 µM |
| C/C1=C/CC[C@@]2(C)O[C@@H]2[C@H]2OC(=O)[C@@H](CN3CCCC3)[C@@H]2CC1 | 0.75 µM | 2.54 µM | 1.74 µM |
| C/C1=C/CC[C@@]2(C)O[C@@H]2[C@H]2OC(=O)[C@@H](CN3CC[C@@H](F)C3)[C@@H]2CC1 | 0.58 µM | 1.66 µM | 1.18 µM |
| C/C1=C/CC[C@@]2(C)O[C@@H]2[C@H]2OC(=O)[C@@H](CN3CC[C@H](F)C3)[C@@H]2CC1 | 24.7 µM |  | 46.2 µM |
| C/C1=C/CC[C@@]2(C)O[C@@H]2[C@H]2OC(=O)[C@@H](CN3CCC(F)(F)C3)[C@@H]2CC1 | 8.32 µM | 23.8 µM | 18.3 µM |
| C=C1C(=O)O[C@@H]2C3O[C@]3(C)CC/C=C(\C)CC[C@@H]12 (stereo partly specified) | 0.52 µM |  | 1.36 µM |
